Test results taken from ChEMBL document CHEMBL1145425, “Antitumor agents 259. Design, syntheses, and structure-activity relationship study of desmosdumotin C analogs” (2007).
≈ marks a conversion by molar mass, not a printed value.

Key:
[1] = tested on: A549; assay: Cytotoxicity against human A549 cells; type: functional; details: read-out: ED50 (the source's name)
How it was run: (§1)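 Sulforhodamine B growth assay. Lines kept in RPMI-1640 with 25 mM HEPES, 0.25% sodium bicarbonate, 10% FBS and kanamycin. Trypsinized cells seeded at 1500–7500 per well, with compound added from DMSO-diluted stock. After 3 days, attached cells fixed with cold 50% TCA, stained with 0.4% SRB, dye solubilized, absorbance read at 562 nm. ED50 is 50% growth reduction, averaged over at least three independent determinations.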

[2] = tested on: A-431; assay: Cytotoxicity against human A431 cells; type: functional; details: read-out: ED50 (the source's name); how it was run: as §1
[3] = tested on: 1A9; assay: Cytotoxicity against human 1A9 cells; type: functional; details: read-out: ED50 (the source's name); how it was run: as §1
[4] = tested on: HCT-8; assay: Cytotoxicity against human HCT8 cells; type: functional; details: read-out: ED50 (the source's name); how it was run: as §1
[5] = tested on: PC-3; assay: Cytotoxicity against human PC3 cells; type: functional; details: read-out: ED50 (the source's name); how it was run: as §1
[6] = tested on: KB; assay: Cytotoxicity against human KB cells; type: functional; details: read-out: ED50 (the source's name); how it was run: as §1
[7] = tested on: KB; assay: Cytotoxicity against human vincristine-resistant KB cells; type: functional; details: read-out: ED50 (the source's name); how it was run: as §1
[8] = Selectivity ratio of ED50 for KB cells to ED50 for KB-VIN cells; type: functional, Homo sapiens
[9] = tested on: HUVEC; assay: Cytotoxicity against HUVEC; type: functional; details: Homo sapiens, read-out: ED50 (the source's name)
How it was run: (§2)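 HUVEC seeded at 1.5×10^3 per well in EGM-2; after 24 h (day zero) compound added in EGM-2 at 2× the desired concentration. Day-zero plate stained with crystal violet. Remaining plates kept 72 h at 37 °C, then stained with 0.5% crystal violet in 20% MeOH. Dye eluted with 1:1 EtOH:0.1 M sodium citrate and read at 540 nm. Run per the NCI Angiogenesis Resource Center protocol.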

[10] = tested on: HUVEC; assay: Antiangiogenesis activity against HUVEC; type: functional; details: Homo sapiens, read-out: ED50 (the source's name); how it was run: as §2

| Structure (SMILES) | EC50 [1] [µg/mL] | EC50 [2] [µg/mL] | EC50 [3] [µg/mL] | EC50 [4] [µg/mL] | EC50 [5] [µg/mL] | EC50 [6] [µg/mL] | EC50 [7] [µg/mL] | Ratio ED50 [8] | EC50 [9] [µg/mL] | EC50 [10] [µg/mL] |
| --- | --- | --- | --- | --- | --- | --- | --- | --- | --- | --- |
| CCCC1=C(OC)C(CCC)(CCC)C(=O)/C(=C(O)\C=C\c2ccccc2)C1=O | 1.4 (≈ 3.53 µM) | 1.9 (≈ 4.79 µM) | 1.5 (≈ 3.78 µM) | 1.4 (≈ 3.53 µM) | 3.3 (≈ 8.32 µM) | 0.6 (≈ 1.51 µM) | 0.8 (≈ 2.02 µM) | – | – | – |
| CCC1=C(OC)C(CC)(CC)C(=O)C(C(=O)/C=C/c2ccccc2)=C1O | 3.4 (≈ 9.59 µM) | 5.4 (≈ 15.2 µM) | 2.1 (≈ 5.92 µM) | 2.8 (≈ 7.9 µM) | 7.7 (≈ 21.7 µM) | 2.8 (≈ 7.9 µM) | 1.2 (≈ 3.39 µM) | – | – | – |
| COC1=C(C)C(=O)/C(=C(O)/C=C/c2c(C)cc(C)cc2C)C(=O)C1(C)C | 8 (≈ 22.6 µM) | 20 (≈ 56.4 µM) | 6.2 (≈ 17.5 µM) | 8.4 (≈ 23.7 µM) | > 20 | > 20 | 1.84 (≈ 5.19 µM) | >5 | – | – |
| CCC1=C(OC)C(CC)(CC)C(=O)C(C(=O)/C=C/c2ccc(CC)cc2)=C1O | 3.8 (≈ 9.93 µM) | 9.8 (≈ 25.6 µM) | 3.8 (≈ 9.93 µM) | 8.5 (≈ 22.2 µM) | 15 (≈ 39.2 µM) | 3.6 (≈ 9.41 µM) | 2.6 (≈ 6.8 µM) | – | – | – |
| CCC1=C(OC)C(C)(C)C(=O)C(C(=O)/C=C/c2ccccc2)=C1O | 5.5 (≈ 16.9 µM) | 13.8 (≈ 42.3 µM) | 3.8 (≈ 11.6 µM) | 9.4 (≈ 28.8 µM) | 18.9 (≈ 57.9 µM) | 4.3 (≈ 13.2 µM) | 0.3 (≈ 0.919 µM) | 14.3 | – | – |
| CC1=C(O)C(C)(C)C(=O)C(C(=O)/C=C/c2ccccc2)=C1O | 9 (≈ 30.2 µM) | 14 (≈ 46.9 µM) | 8 (≈ 26.8 µM) | 15.8 (≈ 53 µM) | 17.8 (≈ 59.7 µM) | 10.5 (≈ 35.2 µM) | 6.5 (≈ 21.8 µM) | – | 2.1 (≈ 7.04 µM) | < 4 |
| COC1=CC(O)=C(C(=O)/C=C/c2ccccc2)C(=O)C1(C)C | > 5 | 7 (≈ 23.5 µM) | 3.6 (≈ 12.1 µM) | 3.3 (≈ 11.1 µM) | 14.2 (≈ 47.6 µM) | 4.1 (≈ 13.7 µM) | 2.9 (≈ 9.72 µM) | – | > 20 | – |
| COC1=C(C)C(O)=C(C(=O)/C=C/c2ccccc2)C(=O)C1(C)C [DESMOSDUMOTIN C] | 3.5 (≈ 11.2 µM) | 5.1 (≈ 16.3 µM) | 3.5 (≈ 11.2 µM) | 3.7 (≈ 11.8 µM) | 11.1 (≈ 35.5 µM) | 4 (≈ 12.8 µM) | 3 (≈ 9.6 µM) | – | 2.1 (≈ 6.72 µM) | < 4 |
| COC1=C(C)C(=O)/C(=C(O)/C=C/c2cccc(OC)c2)C(=O)C1(C)C | 2.8 (≈ 8.18 µM) | 4.5 (≈ 13.1 µM) | 2.9 (≈ 8.47 µM) | 2.9 (≈ 8.47 µM) | 14.3 (≈ 41.8 µM) | 3.3 (≈ 9.64 µM) | 2.4 (≈ 7.01 µM) | – | 1.6 (≈ 4.67 µM) | < 4 |
| C=Cc1ccccc1/C=C/C(O)=C1/C(=O)C(C)=C(OC)C(C)(C)C1=O | 2.2 (≈ 6.5 µM) | 2.6 (≈ 7.68 µM) | – | 2.1 (≈ 6.21 µM) | 4.6 (≈ 13.6 µM) | 1.9 (≈ 5.61 µM) | 1.1 (≈ 3.25 µM) | – | 1.1 (≈ 3.25 µM) | 1.1 (≈ 3.25 µM) |
| COC1=C(C)C(=O)/C(=C(O)/C=C/c2cccs2)C(=O)C1(C)C | 4.5 (≈ 14.1 µM) | 10.8 (≈ 33.9 µM) | 4 (≈ 12.6 µM) | 8.6 (≈ 27 µM) | 18.2 (≈ 57.2 µM) | 5.5 (≈ 17.3 µM) | 3.4 (≈ 10.7 µM) | – | 2.5 (≈ 7.85 µM) | < 4 |
| CC1(C)C(=O)C(C(=O)/C=C/c2ccccc2)=C(O)C(C)(C)C1=O | > 5 | 10.5 (≈ 33.6 µM) | 4.6 (≈ 14.7 µM) | 5 (≈ 16 µM) | 11.1 (≈ 35.5 µM) | 7.3 (≈ 23.4 µM) | 3.8 (≈ 12.2 µM) | – | 2 (≈ 6.4 µM) | < 4 |
| COC1=C(C)C(=O)/C(=C(O)/C=C/c2ccc(OC)cc2)C(=O)C1(C)C | 3 (≈ 8.76 µM) | 9.2 (≈ 26.9 µM) | 2.8 (≈ 8.18 µM) | 5.6 (≈ 16.4 µM) | 18.2 (≈ 53.2 µM) | 3.6 (≈ 10.5 µM) | 2.9 (≈ 8.47 µM) | – | 2.5 (≈ 7.3 µM) | < 4 |
| COC1=C(C)C(=O)/C(=C(O)/C=C/c2ccc(O)cc2)C(=O)C1(C)C | 3.1 (≈ 9.44 µM) | 14.9 (≈ 45.4 µM) | 2.9 (≈ 8.83 µM) | 14.8 (≈ 45.1 µM) | > 20 | 3.8 (≈ 11.6 µM) | 3.8 (≈ 11.6 µM) | – | 4 (≈ 12.2 µM) | < 4 |
| COC1=C(C)C(=O)/C(=C(O)/C=C/c2nccs2)C(=O)C1(C)C | 3.5 (≈ 11 µM) | 6 (≈ 18.8 µM) | 3.5 (≈ 11 µM) | 5.1 (≈ 16 µM) | 10.8 (≈ 33.8 µM) | 4.3 (≈ 13.5 µM) | 3 (≈ 9.39 µM) | – | 1.6 (≈ 5.01 µM) | < 4 |
| COC1=C(C)C(=O)/C(=C(O)/C=C/c2c(C)cccc2C)C(=O)C1(C)C | 8.3 (≈ 24.4 µM) | 10.1 (≈ 29.7 µM) | – | 7.8 (≈ 22.9 µM) | 17.1 (≈ 50.2 µM) | 7.1 (≈ 20.9 µM) | 2.1 (≈ 6.17 µM) | – | 3 (≈ 8.81 µM) | < 4 |
| COC1=C(C)C(=O)/C(=C(O)/C=C/c2ccc(F)cc2)C(=O)C1(C)C | 3.3 (≈ 9.99 µM) | 4.1 (≈ 12.4 µM) | – | 3.6 (≈ 10.9 µM) | 7.2 (≈ 21.8 µM) | 3.7 (≈ 11.2 µM) | 2.7 (≈ 8.17 µM) | – | 2 (≈ 6.05 µM) | < 4 |
| COC1=C(C)C(=O)/C(=C(O)/C=C/c2ccc(C)cc2)C(=O)C1(C)C | 4.3 (≈ 13.2 µM) | 5.1 (≈ 15.6 µM) | – | 4.1 (≈ 12.6 µM) | 8.2 (≈ 25.1 µM) | 3.9 (≈ 11.9 µM) | 1.9 (≈ 5.82 µM) | – | 2.4 (≈ 7.35 µM) | < 4 |
| COC1=C(C)C(=O)/C(=C(O)/C=C/c2cc(C)cc(C)c2)C(=O)C1(C)C | 4.3 (≈ 12.6 µM) | 4 (≈ 11.8 µM) | – | 2.9 (≈ 8.52 µM) | 8.8 (≈ 25.9 µM) | 3.1 (≈ 9.11 µM) | 1.6 (≈ 4.7 µM) | – | 2.5 (≈ 7.34 µM) | < 4 |
| COC1=C(C)C(=O)/C(=C(O)/C=C/c2ccccc2OC)C(=O)C1(C)C | 2.4 (≈ 7.01 µM) | 6.6 (≈ 19.3 µM) | 2.5 (≈ 7.3 µM) | 4.1 (≈ 12 µM) | 15.6 (≈ 45.6 µM) | 3.3 (≈ 9.64 µM) | 2.8 (≈ 8.18 µM) | – | 1.7 (≈ 4.97 µM) | < 4 |
| CCCC1=C(OC)C(CCC)(CCC)C(=O)/C(=C(O)\C=C\c2ccc(Br)cc2)C1=O | 1 (≈ 2.1 µM) | 1.2 (≈ 2.52 µM) | 0.9 (≈ 1.89 µM) | 1.3 (≈ 2.73 µM) | 2.3 (≈ 4.84 µM) | 0.9 (≈ 1.89 µM) | 0.9 (≈ 1.89 µM) | – | – | – |
| COC1=C(C)C(=O)/C(=C(O)/C=C/c2ccco2)C(=O)C1(C)C | 10 (≈ 33.1 µM) | 14.7 (≈ 48.6 µM) | 7.9 (≈ 26.1 µM) | 17.5 (≈ 57.9 µM) | 20.6 (≈ 68.1 µM) | 9.9 (≈ 32.7 µM) | 8.8 (≈ 29.1 µM) | – | 2.4 (≈ 7.94 µM) | < 4 |
| COC1=C(C)C(=O)/C(=C(O)/C=C/c2ccc(Br)cc2)C(=O)C1(C)C | 1.4 (≈ 3.58 µM) | 9 (≈ 23 µM) | 1.1 (≈ 2.81 µM) | 7.4 (≈ 18.9 µM) | 17.7 (≈ 45.2 µM) | 1.7 (≈ 4.34 µM) | 1.9 (≈ 4.86 µM) | – | 3.6 (≈ 9.2 µM) | < 4 |
| CCC1=C(OC)C(CC)(CC)C(=O)C(C(=O)/C=C/c2ccc(C)cc2)=C1O | 4.6 (≈ 12.5 µM) | 10.3 (≈ 28 µM) | 4.3 (≈ 11.7 µM) | 9.4 (≈ 25.5 µM) | 15 (≈ 40.7 µM) | 3 (≈ 8.14 µM) | 1 (≈ 2.71 µM) | – | – | – |
| CCc1ccc(/C=C/C(O)=C2/C(=O)C(C)=C(OC)C(C)(C)C2=O)cc1 | 6.1 (≈ 17.9 µM) | 12 (≈ 35.3 µM) | 5.3 (≈ 15.6 µM) | 10.5 (≈ 30.8 µM) | 15.1 (≈ 44.4 µM) | 6.9 (≈ 20.3 µM) | 1.9 (≈ 5.58 µM) | – | – | – |
| COC1=C(C)C(=O)/C(=C(O)/C=C/c2cccc3ccccc23)C(=O)C1(C)C | 3.6 (≈ 9.93 µM) | 4.1 (≈ 11.3 µM) | – | 2.3 (≈ 6.35 µM) | 9 (≈ 24.8 µM) | 2.8 (≈ 7.73 µM) | 1.3 (≈ 3.59 µM) | – | 1.8 (≈ 4.97 µM) | < 4 |
